This is an account of results in ChEMBL document CHEMBL1122942, “Conformationally defined adrenergic agents. 1. Design and synthesis of novel alpha 2 selective adrenergic agents: electrostatic repulsion based conformational prototypes” (J Med Chem, 1985).

In general, Ki refers to the equilibrium dissociation constant of an inhibitor or competing ligand from its target. A higher Ki goes with a looser hold on the target.

The target in experiment [1] is T1, Adrenergic receptor alpha-1 (Rattus norvegicus, UniProt P15823+P23944+P43140).
T1 sequence (P15823 whole entry): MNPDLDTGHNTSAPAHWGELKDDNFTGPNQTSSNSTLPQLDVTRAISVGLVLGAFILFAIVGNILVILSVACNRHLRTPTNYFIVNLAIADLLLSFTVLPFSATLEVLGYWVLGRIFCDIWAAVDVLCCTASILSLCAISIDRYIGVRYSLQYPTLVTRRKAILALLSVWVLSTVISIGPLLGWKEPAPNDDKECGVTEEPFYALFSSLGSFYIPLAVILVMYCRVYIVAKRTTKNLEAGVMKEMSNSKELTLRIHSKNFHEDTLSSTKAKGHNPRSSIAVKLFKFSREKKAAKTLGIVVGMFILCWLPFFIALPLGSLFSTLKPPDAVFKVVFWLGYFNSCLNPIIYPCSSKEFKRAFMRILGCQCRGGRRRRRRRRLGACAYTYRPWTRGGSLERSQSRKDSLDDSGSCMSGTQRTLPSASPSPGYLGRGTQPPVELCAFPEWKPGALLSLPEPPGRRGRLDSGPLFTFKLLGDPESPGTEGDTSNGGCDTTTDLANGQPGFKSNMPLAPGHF
T1 sequence (P23944 whole entry): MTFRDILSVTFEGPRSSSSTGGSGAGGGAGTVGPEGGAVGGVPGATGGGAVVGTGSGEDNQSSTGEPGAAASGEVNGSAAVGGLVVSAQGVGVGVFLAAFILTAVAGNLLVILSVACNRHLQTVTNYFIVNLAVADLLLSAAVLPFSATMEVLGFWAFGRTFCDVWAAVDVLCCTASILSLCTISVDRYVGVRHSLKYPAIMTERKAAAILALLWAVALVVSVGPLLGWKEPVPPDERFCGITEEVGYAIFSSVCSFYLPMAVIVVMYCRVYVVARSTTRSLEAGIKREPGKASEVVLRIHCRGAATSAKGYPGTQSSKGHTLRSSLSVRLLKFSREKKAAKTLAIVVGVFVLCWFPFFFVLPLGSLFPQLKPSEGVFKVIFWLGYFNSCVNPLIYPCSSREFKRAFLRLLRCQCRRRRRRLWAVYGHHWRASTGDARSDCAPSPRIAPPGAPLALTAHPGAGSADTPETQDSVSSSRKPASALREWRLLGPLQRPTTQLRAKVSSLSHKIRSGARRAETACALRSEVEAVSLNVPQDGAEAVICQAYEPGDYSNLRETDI
T1 sequence (P43140 whole entry): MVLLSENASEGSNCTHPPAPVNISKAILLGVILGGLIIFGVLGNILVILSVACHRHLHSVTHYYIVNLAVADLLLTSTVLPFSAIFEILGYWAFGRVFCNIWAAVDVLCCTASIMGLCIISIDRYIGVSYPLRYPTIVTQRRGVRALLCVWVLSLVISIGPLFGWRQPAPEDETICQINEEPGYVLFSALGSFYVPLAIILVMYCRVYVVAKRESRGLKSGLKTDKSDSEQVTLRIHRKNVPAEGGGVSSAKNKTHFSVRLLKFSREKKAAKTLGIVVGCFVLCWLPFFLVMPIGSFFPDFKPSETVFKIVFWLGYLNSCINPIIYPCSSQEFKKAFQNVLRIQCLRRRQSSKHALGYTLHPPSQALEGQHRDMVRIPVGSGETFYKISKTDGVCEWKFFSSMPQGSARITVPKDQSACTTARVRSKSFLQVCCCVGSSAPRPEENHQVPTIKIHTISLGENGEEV
The experiment is described as follows: Binding affinity against alpha-1 adrenergic receptor in rat using [3H]prazosin as radioligand. The method in brief: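 Male Sprague-Dawley rat liver membranes (50-150 µg/mL protein) in 50 mM Tris-HCl pH 7.7 with [3H]prazosin. Incubated 50 min at 25 °C; phentolamine 10^-5 M defined nonspecific binding. At least four concentrations from 10^-10 to 10^-3 M, each in duplicate. Bound ligand was filtered and counted by scintillation.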

Experiment [2] has as its target T2, Adrenergic receptor alpha-2 (Rattus norvegicus, UniProt P22086+P19328+P22909).
T2 sequence (P22086 whole entry): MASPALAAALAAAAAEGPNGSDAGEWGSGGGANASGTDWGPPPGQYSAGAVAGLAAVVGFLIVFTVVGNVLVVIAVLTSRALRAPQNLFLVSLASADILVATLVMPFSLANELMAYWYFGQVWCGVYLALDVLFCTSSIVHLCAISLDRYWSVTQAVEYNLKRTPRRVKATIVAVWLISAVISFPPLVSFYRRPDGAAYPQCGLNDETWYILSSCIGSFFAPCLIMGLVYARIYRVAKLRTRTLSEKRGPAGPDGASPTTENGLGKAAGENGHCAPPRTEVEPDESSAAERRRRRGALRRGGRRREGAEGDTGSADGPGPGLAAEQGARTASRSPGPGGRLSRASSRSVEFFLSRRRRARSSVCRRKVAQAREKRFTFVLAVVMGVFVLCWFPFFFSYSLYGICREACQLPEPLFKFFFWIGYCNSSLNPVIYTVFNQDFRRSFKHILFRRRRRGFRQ
T2 sequence (P19328 whole entry): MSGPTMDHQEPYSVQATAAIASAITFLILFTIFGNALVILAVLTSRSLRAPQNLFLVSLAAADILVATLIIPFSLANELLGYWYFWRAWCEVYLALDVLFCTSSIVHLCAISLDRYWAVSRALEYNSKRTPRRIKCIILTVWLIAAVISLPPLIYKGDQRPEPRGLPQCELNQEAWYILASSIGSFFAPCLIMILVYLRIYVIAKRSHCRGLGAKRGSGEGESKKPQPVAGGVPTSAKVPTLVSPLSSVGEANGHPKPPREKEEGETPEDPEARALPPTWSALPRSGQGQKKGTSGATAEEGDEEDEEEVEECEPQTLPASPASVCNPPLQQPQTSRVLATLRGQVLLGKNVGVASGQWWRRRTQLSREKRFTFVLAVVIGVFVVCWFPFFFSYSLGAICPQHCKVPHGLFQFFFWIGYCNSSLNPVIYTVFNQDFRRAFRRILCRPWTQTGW
T2 sequence (P22909 whole entry): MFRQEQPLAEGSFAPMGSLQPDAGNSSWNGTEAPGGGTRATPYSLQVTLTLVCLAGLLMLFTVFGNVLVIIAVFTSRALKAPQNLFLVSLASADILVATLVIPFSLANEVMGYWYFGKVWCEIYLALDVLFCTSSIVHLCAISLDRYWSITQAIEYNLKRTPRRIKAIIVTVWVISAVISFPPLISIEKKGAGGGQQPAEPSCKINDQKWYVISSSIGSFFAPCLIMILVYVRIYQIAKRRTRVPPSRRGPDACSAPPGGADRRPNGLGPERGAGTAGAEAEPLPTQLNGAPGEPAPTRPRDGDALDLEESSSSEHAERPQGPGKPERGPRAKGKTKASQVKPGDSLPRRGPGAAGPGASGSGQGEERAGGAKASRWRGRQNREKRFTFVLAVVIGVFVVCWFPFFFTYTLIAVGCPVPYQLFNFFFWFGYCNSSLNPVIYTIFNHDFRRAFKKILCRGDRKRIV
Put plainly: Binding affinity towards alpha-2 adrenergic receptor in rat using [3H]rauwolscine as radioligand. The method in brief: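 Male Sprague-Dawley rat cerebral cortex membranes (50-150 µg/mL protein) in 50 mM Tris-HCl pH 7.7 with [3H]rauwolscine. Incubated 2 h at 4 °C; phentolamine 10^-5 M defined nonspecific binding. At least four concentrations from 10^-10 to 10^-3 M, each in duplicate. Bound ligand was filtered and counted by scintillation.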

Experiment [3] has as its target Adrenergic receptor alpha (Rattus norvegicus) (UniProt P15823+P23944+P43140+P22086+P19328+P22909). The experiment is described as follows: Relative affinities for Alpha1 and alpha-2 adrenergic receptors in rat.

With `NCC(O)c1cc(O)c(O)cc1F` (configuration not stated), the Ki in experiment [1] was 0.65 µM.

On to `CN(C)CC1CCCc2c1ccc(O)c2O` (configuration not stated), for which the inhibition constant Ki in experiment [1] amounted to 13 µM; in experiment [2], 0.66 µM.

`CC(C)NCC1CCCc2cc(O)c(O)cc21` (configuration not stated): the Ki in experiment [1] amounted to 14 µM; in experiment [2] it was 2.5 µM.

`CCN(CC)CC1CCc2c1ccc(O)c2O` (configuration not stated): the inhibition constant (Ki) turned out to be 3.6 µM in experiment [1] and 0.32 µM in experiment [2]. Moreover, the Ratio in experiment [3] was found to be 11.

For the compound `NCC1CCCc2cc(O)c(O)cc21` (configuration not stated), the inhibitory constant (Ki) in experiment [1] stood at 15 µM; in experiment [2] it was 5.1 µM.

As to `NCC1CCCCc2c1ccc(O)c2O` (configuration not stated), the inhibition constant Ki was 27 µM in experiment [1] and 0.88 µM in experiment [2]. The Ratio in experiment [3] came to 30.

For `NCC1Cc2cc(O)c(O)cc21` (configuration not stated), the Ki is 5 µM in experiment [1] and 0.2 µM in experiment [2].

`CCNCC1CCc2c1ccc(O)c2O` (configuration not stated): the Ki in experiment [1] is 2.5 µM; in experiment [2], 0.13 µM. The Ratio in experiment [3] was determined as 20.

For `NCC(O)c1ccc(O)c(O)c1F` (configuration not stated), the figures for the Ki in experiment [1] and in experiment [2] were 25 µM and 1.4 µM, respectively.

For `CCCN(CCC)CC1CCCc2c1ccc(O)c2O` (configuration not stated), the inhibitory constant (Ki) amounted to 7.9 µM in experiment [1] and 0.18 µM in experiment [2].

Consider `CN(C)CC1CCc2c1ccc(O)c2O` (configuration not stated), for which the results for the Ki in experiment [1] and in experiment [2] were 6.9 µM and 0.025 µM, respectively. Moreover, the Ratio in experiment [3] was 270.

Take `CC(C)NCC1CCc2c1ccc(O)c2O` (configuration not stated): the Ki in experiment [1] was 4.6 µM; in experiment [2] it was 0.66 µM. The Ratio in experiment [3] worked out at 6.9.

On to `NCC1Cc2c1ccc(O)c2O` (configuration not stated), for which the values for the inhibition constant (Ki) in experiment [1] and in experiment [2] were 16 µM and 0.17 µM, respectively. In addition, the Ratio in experiment [3] turned out to be 98.

On to `CN(C)CC1CCc2cc(O)c(O)cc21` (configuration not stated), for which the inhibition constant (Ki) in experiment [1] came to 13 µM; in experiment [2], 0.86 µM.

With `CN(C)CC1CCCc2cc(O)c(O)cc21` (configuration not stated), the Ki came out at 13 µM in experiment [1] and 0.7 µM in experiment [2].

Consider `NCC1CCc2c1ccc(O)c2O` (configuration not stated), for which the inhibition constant (Ki) in experiment [1] is 8.6 µM; in experiment [2] it was 0.015 µM. Also, the Ratio in experiment [3] is 560.

Take `CCCN(CCC)CC1CCCc2cc(O)c(O)cc21` (configuration not stated): the Ki was found to be 16 µM in experiment [1] and 0.6 µM in experiment [2].

Regarding `NCC1CCCCc2cc(O)c(O)cc21` (configuration not stated), the Ki in experiment [1] is 11 µM; in experiment [2] it was 19 µM.

On to `CNCC1CCCc2c1ccc(O)c2O` (configuration not stated), for which the Ki in experiment [1] came to 7.9 µM; in experiment [2] it was 0.044 µM.

In turn, `Brc1c(NC2=NCCN2)ccc2nccnc12` [BRIMONIDINE] gave a Ki in experiment [1] of 0.74 µM.

As for `NCC1CCc2cc(O)c(O)cc21` (configuration not stated), the results for the Ki in experiment [1] and in experiment [2] were 26 µM and 0.52 µM, respectively.

Take `CCCN(CCC)CC1CCc2cc(O)c(O)cc21` (configuration not stated): the inhibition constant Ki in experiment [1] was determined as 29 µM; in experiment [2], 0.69 µM.

With `CNCC1CCc2c1ccc(O)c2O` (configuration not stated), the Ki is 2 µM in experiment [1] and 0.007 µM in experiment [2]. Moreover, the Ratio in experiment [3] was 290.

Take `CNCC1CCCc2cc(O)c(O)cc21` (configuration not stated): the values for the Ki in experiment [1] and in experiment [2] were 8.7 µM and 1.3 µM, respectively.

For the compound `CN(C)CC1Cc2c1ccc(O)c2O` (configuration not stated), the inhibition constant (Ki) in experiment [1] is 3.3 µM; in experiment [2] it was 0.021 µM. The Ratio in experiment [3] is 160.

`CCN(CC)CC1CCCc2c1ccc(O)c2O` (configuration not stated): the Ki was 3.1 µM in experiment [1] and 0.25 µM in experiment [2]. For the same compound, in experiment [3], the Ratio was 13.

Consider `NCC1CCCc2c1ccc(O)c2O` (configuration not stated), for which the Ki in experiment [1] came out at 13 µM; in experiment [2], 0.047 µM.

Regarding `CC(C)NCC1CCCc2c1ccc(O)c2O` (configuration not stated), the Ki in experiment [1] was determined as 6.6 µM; in experiment [2], 4.7 µM.

As for `CCCN(CCC)CC1CCc2c1ccc(O)c2O` (configuration not stated), the Ki is 7.4 µM in experiment [1] and 0.47 µM in experiment [2]. Besides, the Ratio in experiment [3] worked out at 16.

Turning to `CC(C)NCC1CCc2cc(O)c(O)cc21` (configuration not stated), the results for the inhibitory constant (Ki) in experiment [1] and in experiment [2] were 11 µM and 3.8 µM, respectively.

As to `CCNCC1CCCc2c1ccc(O)c2O` (configuration not stated), the Ki worked out at 7.9 µM in experiment [1] and 0.2 µM in experiment [2]. The Ratio in experiment [3] stood at 40.
